According to ChEMBL document CHEMBL1782031, “Urea/thiourea derivatives of quinazolinone-lysine conjugates: synthesis and structure-activity relationships of a new series of antimicrobials” (2011):

Assays:
Format in all cases: functional
Conditions in all cases: read-out: DIZ
[1] = system: Escherichia coli; assay: Antibacterial activity against Escherichia coli at 10 ug/disc after 24 hrs by disc diffusion method
How it was run: (§1)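 Disc diffusion assay. Discs were held at 4 °C for 2 h so the compounds could diffuse, then incubated at 28 °C. Inhibition zone diameters were measured in mm after 24 h. Each compound was tested in triplicate.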

[2] = system: Pseudomonas fluorescens; assay: Antibacterial activity against Pseudomonas fluorescens at 10 ug/disc after 24 hrs by disc diffusion method; how it was run: as §1
[3] = Antibacterial activity against Xanthomonas campestris pvs. at 10 ug/disc after 24 hrs by disc diffusion method; how it was run: as §1
[4] = system: Xanthomonas oryzae; assay: Antibacterial activity against Xanthomonas oryzae at 10 ug/disc after 24 hrs by disc diffusion method
[5] = system: Bacillus subtilis; assay: Antibacterial activity against Bacillus subtilis at 10 ug/disc after 24 hrs by disc diffusion method; how it was run: as §1

SMILES | zone of inhibition at 10 µg/disc [1] [mm] | zone of inhibition at 10 µg/disc [2] [mm] | zone of inhibition at 10 µg/disc [3] [mm] | zone of inhibition at 10 µg/disc [4] [mm] | zone of inhibition at 10 µg/disc [5] [mm]
COC(=O)[C@H](CCCCNC(=O)Nc1ccc(Cl)cc1)NC(=O)CCCc1nc2ccccc2c(=O)[nH]1 | 26 | 29 | 28 | 30 | 25
COC(=O)[C@H](CCCCNC(=O)OC(C)(C)C)NC(=O)CCc1nc2ccccc2c(=O)[nH]1 | 9 | 11 | 12 | 12 | 8
COc1ccc(NC(=O)NCCCC[C@H](NC(=O)CCc2nc3ccccc3c(=O)[nH]2)C(=O)O)cc1 | 25 | 27 | 28 | 28 | 24
CC(C)(C)OC(=O)NCCCC[C@H](NC(=O)CCc1nc2ccccc2c(=O)[nH]1)C(=O)O | 11 | 14 | 13 | 14 | 10
O=C(CCCc1nc2ccccc2c(=O)[nH]1)N[C@@H](CCCCNC(=O)Nc1ccc(Cl)cc1)C(=O)O | 28 | 30 | 28 | 29 | 29
COC(=O)[C@H](CCCCNC(=O)Nc1cccc(F)c1)NC(=O)CCc1nc2ccccc2c(=O)[nH]1 | 36 | 36 | 37 | 36 | 35
